Test results published in ChEMBL document CHEMBL1132497, “Synthesis and SAR of adatanserin: novel adamantyl aryl- and heteroarylpiperazines with dual serotonin 5-HT(1A) and 5-HT(2) activity as potential anxiolytic and antidepressant agents” (J Med Chem, 1999).

Assays:
[1] = molecular target: Serotonin 2 (5-HT2) receptor (Rattus norvegicus, UniProt P30994+P08909+P14842); assay: Inhibitory activity against rat cortical 5-hydroxytryptamine 2 receptor; assay type: protein assay
Summary of the method: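 Cortical membranes from male Sprague–Dawley rats, incubated 15 min at 37 °C in 50 mM Tris pH 7.6 with 1.0 nM [3H]ketanserin and a range of drug concentrations. Nonspecific binding defined with 100 μM methysergide. Run by filtration and counting.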

[2] = molecular target: T1, 5-hydroxytryptamine receptor 1A (Rattus norvegicus, UniProt P19327); assay: Antagonist activity against rat hippocampal tissue 5-hydroxytryptamine 1A receptor; assay type: functional, tissue-based, Hippocampus
T1 sequence (P19327 whole entry): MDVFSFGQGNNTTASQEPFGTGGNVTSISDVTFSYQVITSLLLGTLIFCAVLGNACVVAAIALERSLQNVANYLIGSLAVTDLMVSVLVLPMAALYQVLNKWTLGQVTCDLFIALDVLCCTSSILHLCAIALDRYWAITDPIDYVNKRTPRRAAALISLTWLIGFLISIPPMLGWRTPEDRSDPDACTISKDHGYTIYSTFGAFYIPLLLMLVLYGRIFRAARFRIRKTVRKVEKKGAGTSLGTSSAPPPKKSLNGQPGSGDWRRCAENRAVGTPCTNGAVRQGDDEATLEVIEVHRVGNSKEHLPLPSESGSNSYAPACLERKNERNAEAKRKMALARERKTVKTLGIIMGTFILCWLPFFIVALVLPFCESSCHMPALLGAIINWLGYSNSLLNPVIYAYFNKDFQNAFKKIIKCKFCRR

D(2) dopamine receptor = D(2) dopamine receptor (Rattus norvegicus, UniProt P61169); assay: Inhibitory activity against rat limbic tissue Dopamine receptor D2; assay type: tissue-based, Limbic system
Chain of D(2) dopamine receptor (P61169 whole entry): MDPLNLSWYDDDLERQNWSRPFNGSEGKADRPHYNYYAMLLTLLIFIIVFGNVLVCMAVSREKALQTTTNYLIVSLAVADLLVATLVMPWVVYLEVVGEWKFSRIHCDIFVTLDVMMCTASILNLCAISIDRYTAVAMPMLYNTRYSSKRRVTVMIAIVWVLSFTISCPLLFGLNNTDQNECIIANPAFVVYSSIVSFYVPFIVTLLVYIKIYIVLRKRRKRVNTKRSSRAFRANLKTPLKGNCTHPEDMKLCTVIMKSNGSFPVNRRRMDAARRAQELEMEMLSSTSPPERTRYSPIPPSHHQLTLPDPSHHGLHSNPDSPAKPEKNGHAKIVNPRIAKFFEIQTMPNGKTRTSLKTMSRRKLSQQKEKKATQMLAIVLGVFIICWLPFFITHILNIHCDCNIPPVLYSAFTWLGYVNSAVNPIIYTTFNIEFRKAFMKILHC
Summary of the method: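 Rat limbic membranes, handled as in the 5-HT2 assay: 15 min at 37 °C, 50 mM Tris pH 7.6, drug concentration range. 30 nM ketanserin in all tubes to block 5-HT2 sites. Nonspecific binding defined with 10 μM sulpiride. Filtration and counting.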

[3] = molecular target: D(2) dopamine receptor (Rattus norvegicus) (UniProt P61169); assay: Inhibitory activity against Dopamine receptor D2 of rat limbic tissue at 1 uM; assay type: tissue-based; settings: Limbic system
Chain of D(2) dopamine receptor (Rattus norvegicus) (P61169 whole entry): as above

[4] = molecular target: T2, 5-hydroxytryptamine receptor 1A (Rattus norvegicus) (UniProt P19327); assay: Inhibitory activity against 5-hydroxytryptamine 1A receptor of rat hippocampal tissue at 1 uM; assay type: tissue-based; settings: Hippocampus
T2 sequence (whole entry): T1 sequence (P19327 whole entry)

SMILES | Ki [1] | Ki [2] | Ki (D(2) dopamine receptor) | inhibition [3] | inhibition [4]
O=C(N[C@H](Cc1ccccc1)CN1CCN(c2ncccn2)CC1)C12C[C@H]3C[C@@H](C1)C[C@@H](C2)C3 | 395 nM | 0.43 nM | 20 nM |  | 
COc1ccccc1N1CCN(C[C@@H](C)NC(=O)C23C[C@H]4C[C@@H](C2)C[C@@H](C3)C4)CC1 |  | 0.22 nM | 21.5 nM |  | 
COc1ccccc1N1CCN(CCNC(=O)C23C[C@H]4C[C@@H](C2)C[C@@H](C3)C4)CC1.Cl.Cl | 274 nM | 1 nM | 24 nM |  | 
COc1ccccc1N1CCN(CCCNC(=O)NC23C[C@H]4C[C@@H](C2)C[C@@H](C3)C4)CC1.Cl.Cl | 348 nM | 1 nM | 176 nM |  | 
C[C@@]12C[C@@H]3C[C@@H](CC(CC(=O)OCCN4CCN(c5cccc(C(F)(F)F)c5)CC4)(C3)C1)C2 |  |  |  | 29% | 35%
C[C@H](CN1CCN(c2ncccn2)CC1)NC(=O)C12C[C@H]3C[C@@H](C1)C[C@@H](C2)C3 | 961 nM | 1.1 nM | 153 nM |  | 
C[C@@]12C[C@@H]3C[C@@H](CC(CC(=O)OCCCN4CCN(c5cccc(Cl)c5)CC4)(C3)C1)C2 |  |  |  |  | 58%
Cl.Cl.O=C(NCCCN1CCN(c2ncccn2)CC1)NC12C[C@H]3C[C@@H](C1)C[C@@H](C2)C3 | 1600 nM | 7 nM | > 10000 nM |  | 
COc1ccccc1N1CCN(CCOC(=O)CC23C[C@H]4C[C@@H](C2)C[C@](C)(C4)C3)CC1 |  |  |  | 97% | 86%
O=C(OCCN1CCN(C(c2ccc(F)cc2)c2ccc(F)cc2)CC1)C12C[C@H]3C[C@@H](C1)C[C@@H](C2)C3 |  |  |  |  | 4%
C[C@@]12C[C@@H]3C[C@@H](CC(CC(=O)OCCCN4CCN(c5cccc(C(F)(F)F)c5)CC4)(C3)C1)C2 |  |  |  |  | 56%
C[C@@]12C[C@@H]3C[C@@H](CC(CC(=O)OCCN4CCN(c5cccc(Cl)c5)CC4)(C3)C1)C2 |  |  |  | 19% | 34%
O=C(NC12C[C@H]3C[C@@H](C1)C[C@@H](C2)C3)N1CCN(c2ncccn2)CC1 |  |  |  |  | 3%
O=C(NCCN1CCN(C(c2ccc(Cl)cc2)c2ccc(Cl)cc2)CC1)NC12C[C@H]3C[C@@H](C1)C[C@@H](C2)C3 |  |  |  |  | 9%
C[C@@]12C[C@@H]3C[C@@H](CC(CC(=O)OCCN4CCN(c5ncccn5)CC4)(C3)C1)C2 |  |  |  | 39% | 72%
C[C@@]12C[C@@H]3C[C@@H](CC(CC(=O)NCCCN4CCN(c5cccc(Cl)c5)CC4)(C3)C1)C2 |  |  |  |  | 81%

Now from value to compound:

Ki [1] | Ki [2] | Ki (D(2) dopamine receptor) | inhibition [3] | inhibition [4] | SMILES
 |  |  | 67% | 80% | O=C(OCCCN1CCN(c2cccc(Cl)c2)CC1)C12C[C@H]3C[C@@H](C1)C[C@@H](C2)C3
 |  |  | 1% | 21% | C[C@@H](CN1CCN(c2ncccn2)CC1)NC(=O)C12C[C@H]3C[C@@H](C1)C[C@@H](C2)C3
 |  |  | 54% | 75% | O=C(OCCCN1CCN(c2cccc(C(F)(F)F)c2)CC1)C12C[C@H]3C[C@@H](C1)C[C@@H](C2)C3
 |  |  |  | 9% | O=C(N1CCN(c2ncccn2)CC1)C12C[C@H]3C[C@@H](C1)C[C@@H](C2)C3
 |  |  | 20% | 68% | C[C@@]12C[C@@H]3C[C@@H](CC(CC(=O)NCCCN4CCN(c5ncccn5)CC4)(C3)C1)C2
 |  |  | 73% | 83% | O=C(NCCN1CCN(c2cccc(C(F)(F)F)c2)CC1)C12CC3CC(CC1C3)C2
 |  |  |  | 0% | O=C(NC12C[C@H]3C[C@@H](C1)C[C@@H](C2)C3)N1CCN(c2cccc(Cl)c2)CC1
 |  |  | 33% | 72% | O=C(OCCCN1CCN(c2ncccn2)CC1)C12C[C@H]3C[C@@H](C1)C[C@@H](C2)C3
 | 62 nM | 76 nM |  |  | O=C(N[C@H](COCc1ccccc1)CN1CCN(Cc2ccccc2)CC1)C12C[C@H]3C[C@@H](C1)C[C@@H](C2)C3
